Only some compounds are listed: those with a hit (about 2.5% of all), similar ones and a draw of the others.
mABHD4 FP: ABHD4 inhibitors, primary screen, biochemical, fluorescence polarization, mouse; inhibition, % at 8.92 µM; (Lyso)-N-acylphosphatidylethanolamine lipase (Mus musculus), Q8VD66; purified mABHD4, FP-Rh probe fluorescence polarization; 370,000 tested, 0.54% active;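 active = inhibition exceeding the mean over every tested compound plus 3 SD, cut at about 30% in these data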;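 also: 0% = plate median of compound wells and 100% = S159A mutant with DMSO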
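Material: mouse ABHD4 enzyme, wild type; Benchmarks: S159A mutant high control, sample median low control; Buffer or medium: HEPES pH 7.0, NaCl, Pluronic buffer; Signal: fluorescence polarization; Read-out: percent inhibition of probe binding, normalized to plate controls; Timing: pre-incubation 45 min, probe exposure 60 min, at 25 °C; Dosing: 8.92 µM, single dose.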
SIAE inh: human SIAE inhibitors, primary screen, biochemical, fluorescence polarization, FP-Rh probe, 1536-well HTS. inhibition, % at 9.66 µM. 370,000 tested, 0.69% active. SIAE FP-Rh probe binding;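 active = inhibition above a cutoff: mean of compounds within the control limits plus 3 SD of those, cut at about 17% in these data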;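 also: 0% = plate median of compound wells and 100% = probe without SIAE protein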
Target sequence (Q9HAT2 whole entry, looked up): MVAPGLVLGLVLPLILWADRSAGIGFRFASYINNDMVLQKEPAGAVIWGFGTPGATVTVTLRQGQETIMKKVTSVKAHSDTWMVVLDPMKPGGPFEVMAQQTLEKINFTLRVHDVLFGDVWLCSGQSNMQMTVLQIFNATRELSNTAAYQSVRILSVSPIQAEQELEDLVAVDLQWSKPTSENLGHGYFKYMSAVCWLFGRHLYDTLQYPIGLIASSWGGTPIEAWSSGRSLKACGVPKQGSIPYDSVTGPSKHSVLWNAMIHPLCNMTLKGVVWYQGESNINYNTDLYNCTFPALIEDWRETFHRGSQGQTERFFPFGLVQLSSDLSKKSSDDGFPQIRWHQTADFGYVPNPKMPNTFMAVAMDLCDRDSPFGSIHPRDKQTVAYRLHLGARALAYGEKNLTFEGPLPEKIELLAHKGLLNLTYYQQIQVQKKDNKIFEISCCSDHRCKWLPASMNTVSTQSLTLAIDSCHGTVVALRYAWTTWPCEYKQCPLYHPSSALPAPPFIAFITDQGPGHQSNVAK
HTRA1 inh: HTRA1 serine protease inhibitors, primary screen, biochemical, fluorescence polarization, HTS; recombinant HTRA1, FP-rhodamine activity-based probe; inhibition, % at 5.96 µM; 340,000 tested, 0.5% active; Q92743; in the data active = inhibition above about 36%;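 also: 0% = enzyme with DMSO and 100% = wells lacking enzyme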
TCR CD3 inh: inhibitors of human TCR-CD3 interaction, primary screen, biochemical, fluorescence, TAMRA-labeled TCR probe; 360,000 tested, 0.37% active; inhibition, % at 9.4 µM; T-cell receptor (TCR);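 also: recombinant mutant TCR 2C K166C tagged with TAMRA read by polarization; 0% = receptor in buffer alone and 100% = receptor with positive control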
PRMT1 FP inh: PRMT1 methyltransferase inhibitors, primary screen, biochemical, fluorescence polarization | recombinant PRMT1, activity-based probe fluorescence polarization | inhibition, % at 2.79 µM | 370,000 tested, 1.3% active | AID 652257, 2013;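 active = inhibition above about 21% made by adding two undisclosed values, limit read from the data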
BSA probe FL: compounds interfering with TAMRA-BSA probe, counter-screen for TCR-CD3 interaction inhibitor project, biochemical, fluorescence, TAMRA-labeled BSA; shares compounds with TCR CD3 inh; TAMRA-labeled BSA probe fluorescence counterscreen; inhibition, % at 9.4 µM; 1,200 tested, 10% active; in the data active = inhibition above about 23%;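 also: 0% = buffer low control and 100% = reference high control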
TCR-CD3 inh conf: TCR-CD3 interaction inhibitors, retest, confirmation, biochemical, fluorescence, TAMRA-labeled TCR probe. AID 652036, 2013. shares compounds with TCR CD3 inh. 1,200 tested, 48% active. inhibition, % at 9.4 µM. TAMRA-labeled TCR probe fluorescence binding assay
PRMT1 confirm: PRMT1 methyltransferase inhibitors, confirmation, biochemical, fluorescence polarization, triplicate | recombinant His-PRMT1, activity-based probe fluorescence polarization | 3,300 tested, 42% active | shares compounds with PRMT1 FP inh | AID 687036, 2013 | inhibition, % at 2.79 µM;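 active = mean inhibition across replicates above the hit cutoff derived for the earlier primary screen, cut at about 22% in these data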
ABHD4 confirm: ABHD4 inhibitors, retest, confirmation, biochemical, fluorescence polarization, mouse | purified mABHD4, FP-Rh probe fluorescence polarization | shares compounds with mABHD4 FP | inhibition, % at 8.92 µM | 1,800 tested, 55% active | AID 720658, 2013;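 active = mean inhibition across replicates above the hit cutoff set in the primary screen, cut at about 30% in these data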;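 also: 0% = wild-type ABHD4 with DMSO and 100% = catalytically dead S159A mutant with DMSO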
SIAE inh conf: human SIAE inhibitors, retest, confirmation, biochemical, fluorescence polarization, FP-Rh probe, triplicate; inhibition, % at 9.66 µM; shares compounds with SIAE inh; SIAE FP-Rh activity-based probe; 2,300 tested, 13% active;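 active = mean inhibition of the replicates above the hit cutoff set in the primary screen, cut at about 17% in these data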;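 also: 0% = SIAE with DMSO and probe and 100% = probe without SIAE; inhibitors lower polarization as more probe stays unbound to SIAE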
* marks the source's active call; other numbers are inactive results; x = no result given; + = active, no number. Rule as the data show it, unless noted: active = inhibition above about 19%; inactive = the rest.

SMILES	mABHD4 FP	SIAE inh	HTRA1 inh	TCR CD3 inh	PRMT1 FP inh	BSA probe FL	TCR-CD3 inh conf	PRMT1 confirm	SIAE inh conf	others
COc1ccc(CNc2ncnc3c2[nH]c2ccccc23)cc1	14.2	14.0	x	-1.8	-3.2	x	x	x	x
COCO[C@@H]1CC(CO)=C[C@H]2OCO[C@H]21	4.8	0.8	x	x	-6.0	x	x	x	x
COC(=O)CCC/C=C1/SCC(NC(=O)c2ccccc2)C1O (stereo unspecified)	-0.1	-0.2	-4.2	-1.2	9.5	x	x	x	x
O=C(NNc1ccccc1[N+](=O)[O-])Nc1ccc(Cl)c(Cl)c1	-20.9	-17.9	-22.9	-3.4	5.6	x	x	x	x
Nc1ccc2nc3c(=O)n(CCc4ccccc4)c(=O)[nH]c3nc2c1	39.8*	15.0	x	27.4*	135.8*	26.1*	20.6*	123.0*	x	ABHD4 confirm=29.6*
Cc1ccnc(NCc2cc(Cl)cc(Cl)c2O)c1	-2.3	1.1	3.2	-6.4	5.2	x	x	x	x
O=C(COC(=O)c1cc(-c2cccc3ccccc23)nc2ccccc12)NC1CCS(=O)(=O)C1 (stereo unspecified)	38.5*	25.3*	30.5	29.8*	25.1*	54.4*	37.7*	x	15.1	ABHD4 confirm=8.4
CC(C)(C)C(=O)OC12CCCN(C1)/C(=C/c1ccc(Cl)cc1)C2 (stereo unspecified)	3.2	6.2	x	x	0.6	x	x	x	x
Cc1ccc2nc(-c3cccc(Br)c3)c(Cc3ccccc3)n2c1	-10.1	-9.6	x	114.2*	-3.3	-0.4	-1.4	x	x
O[C@H](COc1ccc(C(F)(F)F)cc1)CN1CCC(C(O)(c2ccccc2)c2ccccc2)CC1	11.1	0.5	x	x	-1.4	x	x	x	x
Nc1cnccc1C(=O)O	85.5*	20.0*	20.2	64.7*	70.9*	32.7*	25.2*	14.3	4.7	ABHD4 confirm=21.7
O=C(N/N=C/c1cc(Br)cc(Br)c1O)c1cccc(N2CCCC2=O)c1	12.3	40.7*	18.4	36.7*	-0.3	-13.9	47.6*	x	19.9*
CC(=O)[C@@]1(O)Cc2c(O)c3c(c(O)c2[C@H](O[C@H]2C[C@H](N)[C@H](O)[C@H](C)O2)C1)C(=O)c1ccccc1C3=O	101.2*	81.3*	x	175.5*	169.5*	+	166.9*	153.1*	81.4*
O=C(NC(Cc1c[nH]c2ccccc12)C(=O)N1CCOCC1)c1cccs1 (stereo unspecified)	-5.0	6.4	-0.7	9.0	0.0	x	x	x	x
NC1=C(c2ccc([N+](=O)[O-])cc2)C(=O)CO1	-3.4	2.9	-2.4	-1.2	-1.8	x	x	x	x
CC1=NN(c2cccc(C(=O)O)c2)C(=O)/C1=C\C=C\c1ccco1	40.4*	11.8	15.8	19.1*	26.7*	-10.4	15.1	x	x	ABHD4 confirm=56.9*
COc1cc(C=NNC(=O)Cn2nc(C)cc2C)ccc1OC(=O)C1CC1	19.5	19.9*	25.4	30.1*	-75.0	0.9	3.5	x	0.3
O=C(Cc1ccccc1)NNC(=S)NC(=O)c1cccnc1	0.8	17.3*	x	26.8*	0.3	-5.9	21.0*	x	2.2
CN(C)c1ncc(C2=C(Cl)C(=O)C(N3CCCC3)=C(Cl)C2=O)s1	62.7*	25.1*	38.5*	21.5*	68.1*	-14.9	7.0	x	x	ABHD4 confirm=83.3*
COc1ccc(-c2nnc(SCC(=O)N/N=C(\C)c3ccc(-c4ccccc4)cc3)n2-c2ccc(C)cc2)cc1	-8.9	11.8	x	x	-7.7	x	x	x	x
O=C1CCC(=O)c2ccc3c4c(ccc1c24)CC3	28.2	18.9*	0.6	34.1*	26.7*	-4.6	2.2	5.5	-5.6
O=C1CCCC/C1=C\Nc1ccc(O)cc1	54.4*	21.7*	17.3	42.0*	26.3*	-5.2	1.5	x	4.0	ABHD4 confirm=12.8
CCCCCCCCN1C(=O)[C@@H](CC(=O)NCCc2ccccc2OC)C[C@@]2(C(=O)OC)C1=C[C@H](C(C)(C)C)O[C@@H]2C	6.3	3.3	x	-2.8	5.7	x	x	x	x
COCCCNC(=O)c1nnn2c1nc(N)c1cc(Cl)ccc12	6.3	1.5	x	0.8	-1.6	x	x	x	x
C=CCN(CC#CC1=CCCCC1)Cc1ccc(OC)cc1OC	1.1	3.5	x	x	-1.6	x	x	x	x
SMILES	mABHD4 FP	SIAE inh	HTRA1 inh	TCR CD3 inh	PRMT1 FP inh	BSA probe FL	TCR-CD3 inh conf	PRMT1 confirm	SIAE inh conf	others
O=[N+]([O-])c1cc(Br)c(O)c(/C=N/Nc2nnnn2-c2cccc3ccccc23)c1	39.0*	16.3	23.7	20.1*	5.2	-15.3	41.4*	x	x	ABHD4 confirm=64.5*
COc1ccc(C(=O)OCC(=O)Nc2ncc([N+](=O)[O-])s2)cc1OC	38.0*	-12.4	9.4	20.6*	21.0	-19.1	7.6	x	x	ABHD4 confirm=24.7
Cc1ccc(CN2CCCCC(NC(=O)c3ccc(Br)cc3)C2=O)cc1 (stereo unspecified)	-6.8	1.2	x	x	-9.4	x	x	x	x
COC(=O)[C@]12C[C@H](CC(=O)NCc3cccs3)C(=O)N(Cc3ccccc3)C1=C[C@H](C(C)(C)C)O[C@@H]2C	-0.2	-3.2	x	4.4	-1.8	x	x	x	x
CN(CCC#N)C(=O)COC(=O)c1c2c(nc3ccccc13)/C(=C\c1ccco1)CC2	44.9*	18.7*	30.5	33.5*	31.5*	-11.1	34.0*	20.3	5.8	ABHD4 confirm=-9.4
COc1ccc(C(=O)NNC(=S)NC(=O)c2ccco2)cc1	9.4	0.3	9.9	11.6	-0.6	x	x	x	x
Nc1cccc2cc(S(=O)(=O)O)ccc12	64.4*	20.4*	14.0	27.1*	33.9*	13.9	14.8	16.8	1.7
CN(C)c1ccc(C=Cc2nccc3ccccc23)cc1	111.5*	130.9*	x	157.2*	139.4*	144.8*	87.9*	60.6*	20.4*	ABHD4 confirm=84.8*
O=C(NNC(=O)c1ccc2ccccc2c1O)Nc1ccc(F)cc1	7.2	25.8*	3.8	32.0*	-1.9	-4.8	29.4*	x	2.2
O=C1NC(=S)NC1=Cc1ccco1	32.6*	-5.4	13.6	24.1*	63.8*	4.2	21.2*	12.5	x	ABHD4 confirm=5.7
N=c1n(CCN2CCOCC2)c2ccccc2n1CC(=O)c1cccc([N+](=O)[O-])c1	4.4	2.3	1.6	3.5	7.9	x	x	x	x
Nc1ccc2c3c(cccc13)C(=O)N(c1ccccc1)C2=O	38.3*	10.1	20.8	27.8*	174.0*	43.2*	33.6*	164.5*	x	ABHD4 confirm=33.0*

Source: PubChem
